According to publication PMC7758955 (ACS Omega, 2020):

How the values were obtained:
[1] = target: T1, COX-1 (ovine) (Ovis aries, UniProt P05979); test: COX Fluorescent Inhibitor Screening Assay Kit, COX-1; type: biochemical
T1 sequence (P05979 25-600): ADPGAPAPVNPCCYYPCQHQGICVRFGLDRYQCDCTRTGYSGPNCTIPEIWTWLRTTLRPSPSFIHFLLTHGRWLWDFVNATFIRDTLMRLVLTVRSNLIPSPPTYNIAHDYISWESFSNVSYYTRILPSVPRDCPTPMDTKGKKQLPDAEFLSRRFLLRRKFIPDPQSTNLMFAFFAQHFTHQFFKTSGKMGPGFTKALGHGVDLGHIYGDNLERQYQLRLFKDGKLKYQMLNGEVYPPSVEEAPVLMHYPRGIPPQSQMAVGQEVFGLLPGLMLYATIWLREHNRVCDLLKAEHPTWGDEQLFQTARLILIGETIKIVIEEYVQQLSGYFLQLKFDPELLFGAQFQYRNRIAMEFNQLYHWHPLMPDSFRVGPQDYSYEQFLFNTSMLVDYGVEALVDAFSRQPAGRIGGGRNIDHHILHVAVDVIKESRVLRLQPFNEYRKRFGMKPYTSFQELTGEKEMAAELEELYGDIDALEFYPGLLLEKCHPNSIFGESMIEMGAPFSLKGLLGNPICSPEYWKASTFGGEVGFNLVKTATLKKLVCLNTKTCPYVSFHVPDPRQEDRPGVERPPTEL

[2] = target: T2, COX-2 (human recombinant) (Homo sapiens, UniProt P35354); test: COX Fluorescent Inhibitor Screening Assay Kit, COX-2; type: biochemical
T2 sequence (P35354 18-604): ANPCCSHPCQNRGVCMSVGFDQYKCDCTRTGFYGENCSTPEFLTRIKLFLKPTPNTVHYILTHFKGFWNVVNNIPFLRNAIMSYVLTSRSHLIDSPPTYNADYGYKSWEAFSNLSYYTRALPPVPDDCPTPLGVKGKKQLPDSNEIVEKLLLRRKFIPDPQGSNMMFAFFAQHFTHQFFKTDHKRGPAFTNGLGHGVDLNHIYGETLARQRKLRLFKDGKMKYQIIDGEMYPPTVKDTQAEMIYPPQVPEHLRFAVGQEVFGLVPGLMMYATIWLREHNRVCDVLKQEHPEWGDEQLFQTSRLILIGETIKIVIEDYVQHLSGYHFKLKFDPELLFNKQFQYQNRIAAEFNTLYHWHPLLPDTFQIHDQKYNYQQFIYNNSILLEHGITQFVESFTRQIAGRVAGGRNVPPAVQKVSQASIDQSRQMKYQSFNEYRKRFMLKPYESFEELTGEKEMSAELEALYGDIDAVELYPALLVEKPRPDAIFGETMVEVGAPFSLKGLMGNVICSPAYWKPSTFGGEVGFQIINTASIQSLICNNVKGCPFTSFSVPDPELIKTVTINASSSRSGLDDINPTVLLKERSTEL

[3] = system: cryopreserved human hepatocytes; test: Hepatocyte toxicity by WST-8 assay; type: cell-based; details: 200 μM, 2 h with shaking, relative to control (0.25 v/v% DMSO)
Method in brief: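 Thawed cryopreserved human hepatocytes were kept at 37 °C in humidified 5% CO2 and seeded at 5.0 × 10^4 cells/well. Test compound was added in DMSO (final 0.25% v/v; DMSO-only control), then shaken 2 h. CCK-8 (WST-8) reagent was added for another 4 h. Absorbance was read at 450 nm (reference 600 nm), and viability was expressed relative to control.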

Compound | IC50 [1] [µM] | IC50 [2] [µM] | COX-2 IC50 relative to that of DCF ([2]; ratio to DCF IC50) | cytotoxicity in cryopreserved human hepatocytes (cell viability, WST-8) [3] | COX-2 inhibition (in words) ([2]; up to a concentration of 100 μM)
O=C(O)Cc1ccccc1Nc1c(Cl)cc(F)cc1Cl [1b] | 0.67 | 27 |  |  | 
O=C(O)Cc1cc(F)ccc1Nc1c(Cl)cc(F)cc1Cl [1d] | 0.73 | 26 |  |  | 
O=C(O)C(F)(F)c1ccccc1Nc1c(Cl)cc(F)cc1Cl [2b] | > 100 | > 100 |  |  | 
O=C(O)C(F)(F)c1cc(F)ccc1Nc1c(Cl)cccc1Cl [2c] | > 100 | 21 | three times higher | much weaker than that of DCF | 
O=C(O)C(F)(F)c1cc(F)ccc1Nc1c(Cl)cc(F)cc1Cl [2d] | > 100 | > 100 |  |  | 
Fc1cc(Cl)c(Nc2ccc(F)cc2Cc2nnn[nH]2)c(Cl)c1 [3d] | > 100 | > 100 |  |  | 
O=S(=O)(O)Cc1ccccc1Nc1c(Cl)cccc1Cl [4a] | > 100 | > 100 |  |  | did not inhibit COX-2
